For the assay, the target named is Neuronal acetylcholine receptor subunit alpha-7 (Homo sapiens, UniProt P36544). Nature of the assay: Positive allosteric modulation activity at human alpha7 nAChR expressed in Xenopus laevis oocytes assessed as increase in acetylcholine-induced channel current by measuring acetylcholine EC50 at 10 uM at -90 mV holding potential preincubated for 2 mins followed by co-application with acetylcholine for 10 secs by two-electrode voltage clamp method (Rvb = 231.8 +/- 2 uM). An outline of the steps:
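ACh concentration-response on α7-expressing Xenopus oocytes, run without compound or after 2 min preincubation with 10 μM compound. Peak currents were normalised to the current evoked by 100 μM ACh alone. Curves were fitted for Emax, ACh EC50 and Hill coefficient, n = 4 per point.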
Background: Two-electrode voltage clamp is typically applied to oocytes expressing channels or transporters.

Structures are written as SMILES. pEC50: −log10 of the molar value.

Broadly, the pEC50 is the negative decadic logarithm of the EC50, by convention in mol/L.

Chain of Neuronal acetylcholine receptor subunit alpha-7 (P36544 whole entry): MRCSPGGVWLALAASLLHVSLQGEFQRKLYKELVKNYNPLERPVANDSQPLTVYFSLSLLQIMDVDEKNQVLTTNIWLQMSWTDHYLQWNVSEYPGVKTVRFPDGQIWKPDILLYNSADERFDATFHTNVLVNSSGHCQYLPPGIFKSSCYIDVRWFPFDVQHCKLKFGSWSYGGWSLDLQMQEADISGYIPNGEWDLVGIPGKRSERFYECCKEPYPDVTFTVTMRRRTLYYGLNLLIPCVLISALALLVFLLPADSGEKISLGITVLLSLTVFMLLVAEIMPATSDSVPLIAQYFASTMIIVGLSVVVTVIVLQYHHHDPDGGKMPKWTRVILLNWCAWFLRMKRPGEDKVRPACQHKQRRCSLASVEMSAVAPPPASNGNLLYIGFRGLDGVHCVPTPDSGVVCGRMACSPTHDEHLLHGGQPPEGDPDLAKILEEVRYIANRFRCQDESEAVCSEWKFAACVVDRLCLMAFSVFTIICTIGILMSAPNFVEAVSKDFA

`Cc1cc(-c2cnc(N)c(C(=O)Nc3c(C)cccc3Cl)c2)ccc1F`: the pEC50 was 3.59.

These data come from BindingDB's records for doi:10.1016/j.bmcl.2019.05.046 (Peking University, 2019).
